Test results published in ChEMBL document CHEMBL1148895, “New cytotoxic cyclic peptides and dianthramide from Dianthus superbus” (J Nat Prod, 2004).
Converted amounts (≈) assume the structure as drawn. Residues, ends and D or L forms follow the SMILES beside them.

Assays:
[1] = Cytotoxicity against human Hep3B cells after 3 days by MTT assay; type: functional, cell-based, Hep 3B2; conditions: 72 h
Outline: (§1)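 Freshly trypsinized cells were seeded at 5000-10 000 per well, with compounds added from a DMSO-diluted stock. After 3 days of culture, attached cells were incubated with MTT (0.5 mg/mL) for 1 h and then solubilized in DMSO. Absorbance was read at 550 nm. IC50 is the concentration that reduced cell growth by 50%.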

A549 = experiment: Cytotoxicity against human A549 cells after 3 days by MTT assay; type: functional, cell-based; conditions: A549, 72 h
Outline: (§2)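 Freshly trypsinized cells were seeded at 5000-10 000 per well, with compounds added from a DMSO-diluted stock. After 3 days of culture, attached cells were incubated with MTT (0.5 mg/mL) for 1 h and then solubilized in DMSO. Absorbance was read at 550 nm.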

MDA-MB-231 = experiment: Cytotoxicity against human MDA-MB-231 cells after 3 days by MTT assay; type: functional, cell-based; conditions: MDA-MB-231, 72 h; outline: as §1
MCF7 = experiment: Cytotoxicity against human MCF7 cells after 3 days by MTT assay; type: functional, cell-based; conditions: MCF7, 72 h; outline: as §1
HepG2 = experiment: Cytotoxicity against human HepG2 cells after 3 days by MTT assay; type: functional, cell-based; conditions: HepG2, 72 h; outline: as §2

## CC[C@H](C)[C@@H]1NC(=O)[C@@H]2CCCN2C(=O)[C@@H]2CCCN2C(=O)[C@H](CC(C)C)NC(=O)[C@H](CO)NC(=O)CNC(=O)[C@H](Cc2ccccc2)NC1=O (cyclo(FGSLPPI))
[1]
  IC50: > 20 µg/mL
A549
  IC50: > 20 µg/mL
MDA-MB-231
  IC50: > 20 µg/mL
MCF7
  IC50: > 20 µg/mL
HepG2
  IC50: > 20 µg/mL

## CC[C@H](C)[C@@H]1NC(=O)[C@@H]2CCCN2C(=O)CNC(=O)[C@H](C(C)C)NC(=O)[C@H](Cc2ccccc2)NC(=O)[C@H](CO)NC1=O (cyclo(FVGPIS))
[1]
  IC50: > 20 µg/mL
A549
  IC50: > 20 µg/mL
MDA-MB-231
  IC50: > 20 µg/mL
MCF7
  IC50: > 20 µg/mL
HepG2
  IC50: 2.37 µg/mL (≈ 3.95 µM)

## CC[C@H](C)[C@@H]1NC(=O)[C@H](C(C)C)NC(=O)[C@H](Cc2ccc(O)cc2)NC(=O)[C@H](Cc2ccccc2)NC(=O)[C@@H]2CCCN2C(=O)CNC1=O (cyclo(FYVIGP))
[1]
  IC50: > 20 µg/mL
A549
  IC50: > 20 µg/mL
MDA-MB-231
  IC50: > 20 µg/mL
MCF7
  IC50: > 20 µg/mL
HepG2
  IC50: 17.2 µg/mL (≈ 25.4 µM)

## COC(=O)c1ccc(OC)cc1NC(=O)c1ccccc1O [4-METHOXYDIANTHRAMIDE B]
[1]
  IC50: 16 µg/mL (≈ 53.2 µM)
A549
  IC50: > 20 µg/mL
MDA-MB-231
  IC50: > 20 µg/mL
MCF7
  IC50: > 20 µg/mL
HepG2
  IC50: 4.08 µg/mL (≈ 13.5 µM)

## COc1cccc2c1C(=O)c1c(O)c3c(c(O)c1C2=O)C[C@@](O)(C(=O)CO)C[C@@H]3O[C@H]1C[C@H](N)[C@H](O)[C@H](C)O1 [DOXORUBICIN]
[1]
  IC50: 0.31 µg/mL (≈ 0.57 µM)
MDA-MB-231
  IC50: 0.73 µg/mL (≈ 1.34 µM)
MCF7
  IC50: 1.21 µg/mL (≈ 2.23 µM)
